Experimental data from different studies.
Compare with care: the assays were run in different laboratories.

test	system	setting	endpoint	result	SMILES
chemical stability, HPLC	aqueous buffer	167 µM, pH 7.4	half-life	0.993 h	O=C(N1CCC(CNS(=O)(=O)c2ccc(Cl)cc2)CC1)n1cncn1
	Kunming mouse, plasma	oral, 100 mg/kg	bioavailability	25.6%	N[C@@H](CSSC[C@H](N)C(=O)O)C(=O)O
	male rhesus monkey, plasma	oral, 5 mg/kg, single dose	Vd/F	38 L/kg	C[C@]1(c2nc3c(C(N)=O)cccc3[nH]2)CCCN1
	male C57BL/6 mouse, plasma	oral, 1 mg/kg	bioavailability	89%	CCc1ccc(Cc2cc([C@@H]3O[C@H](CO)[C@@H](O)[C@H](O)[C@H]3O)cc3c2CCC3)cc1
chemical stability	aqueous buffer	pH 7.3	half-life	0.642 h	Cc1cccc(C(=O)n2nc(Cl)c(=O)c3ccccc32)c1
	male BALB/c mouse, plasma	intravenous, 10 mg/kg	AUC(0-t)	233 µg·h/mL	CC[C@H](C)[C@@H]1NC(=O)[C@@](C)(NC(=O)[C@H](CCCNC(=N)N)NC(=O)[C@H](CC(C)C)NC(=O)[C@@H](NC(=O)[C@H](CCC(N)=O)NC(=O)[C@H](CC(C)C)NC(C)=O)[C@@H](C)O)CCCC=CCCC[C@@](C)(C(=O)N[C@@H](CC(C)C)C(=O)N[C@@H](Cc2ccc3ccccc3c2)C(N)=O)NC(=O)[C@H](CCCNC(=N)N)NC(=O)[C@H](CCC(N)=O)NC1=O
chemical stability, HPLC	aqueous buffer	167 µM, pH 7.4	half-life	1.21 h	O=C(ON1C(=O)CCC1=O)N1CCC(CNS(=O)(=O)c2ccc(Cl)cc2)CC1
chemical stability	aqueous buffer	pH 7.3	half-life	1.9 h	Cc1cccc(C(=O)n2ncc(=O)c3ccccc32)c1
